STEP block: STEP (human) phosphatase inhibition; P54829; recombinant STEP, OMFP fluorogenic substrate, fluorescence; inhibition, % at 20 µM; 360,000 compounds, 0.25% hits; AID 588621;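 active = inhibition at 20 µM, scaled per plate between control wells, above about 37%, limit read from the data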
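System: isolated STEP enzyme; schedule: 20 min enzyme reaction at room temperature, protected from light; medium: Bis-Tris buffer pH 6.0, 2.5 mM DTT, 0.005% Tween 20; signal: fluorescence, 480/540 nm; dosing: single compound dose of 20 µM, 1% DMSO final; also added: OMFP substrate, 25 µM final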
Scp1 inh: Scp-1 (human) phosphatase inhibition. Recombinant Scp1, phosphopeptide, malachite green phosphate absorbance. 340,000 compounds, 0.88% hits. inhibition, % at 20 µM;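 active = inhibition above about 50% at 20 µM, limit read from the data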
Target sequence (Q9GZU7 76-261 limits assumed): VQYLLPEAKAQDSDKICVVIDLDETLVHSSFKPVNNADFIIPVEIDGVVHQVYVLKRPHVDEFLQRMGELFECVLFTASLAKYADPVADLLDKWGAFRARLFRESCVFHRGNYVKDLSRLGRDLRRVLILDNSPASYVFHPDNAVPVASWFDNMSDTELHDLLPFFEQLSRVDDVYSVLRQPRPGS
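Incubation: 45 min enzyme reaction at room temperature / System: truncated SCP-1 phosphatase (76-261aa) / Reagent: Phospho 17-mer peptide substrate / Buffer or medium: Acidic Tris acetate buffer with magnesium and detergent / Signal: absorbance at 630 nm / Doses: one concentration, 20 µM, with 1.0% DMSO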
DNMT1 block: inhibitors of human DNMT1; P26358; AID 588458; inhibition (reported as % activation of signal), % at 10 µM; DNMT1 molecular beacon, Hinp1I cleavage, fluorescence; 360,000 compounds, 0.83% hits; in the data active = inhibition above about 50%
LMPTP inh: LMPTP (human) inhibition | recombinant LMPTP-A, OMFP fluorogenic substrate, fluorescence intensity | 360,000 compounds, 0.22% hits | P24666 | inhibition, % at 20 µM;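 active = compounds that cut the enzyme signal by at least half of the control window in the single-dose screen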
Target sequence (P24666 whole entry, looked up): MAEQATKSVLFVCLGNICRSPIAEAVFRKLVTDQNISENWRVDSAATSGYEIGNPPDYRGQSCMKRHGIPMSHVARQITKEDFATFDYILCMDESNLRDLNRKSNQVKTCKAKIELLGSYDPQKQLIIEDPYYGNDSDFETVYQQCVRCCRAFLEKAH
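Buffer or medium: Bis-Tris pH 6.0, DTT, detergent; Assay system: LMPTP-A enzyme; Quantity: 0.625 nM enzyme; Detection: endpoint fluorescence intensity; Times: 50 min dark incubation at room temperature; Controls: substrate-only low control, DMSO enzyme-plus-substrate high control; Doses: single 20 µM dose; Read-out: percent inhibition versus substrate-only and uninhibited controls; Reagent: 400 µM OMFP.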
NadD inh: inhibitors of Staphylococcus aureus NadD; purified NadD enzyme, colorimetric absorbance read-out; inhibition, % at 20 µM; 360,000 compounds, 0.78% hits; AID 602399; in the data active = inhibition above about 26%
SUMO1 PPI mod: alters human SUMO1 binding to SIM partners | SUMO1 binding to a labelled peptide, TR-FRET, 1 h | inhibition, % at 20 µM | AID 602429 | 360,000 compounds, 0.33% hits | P63165; in the data active = inhibition above about 37%
Target sequence (P63165 whole entry, looked up): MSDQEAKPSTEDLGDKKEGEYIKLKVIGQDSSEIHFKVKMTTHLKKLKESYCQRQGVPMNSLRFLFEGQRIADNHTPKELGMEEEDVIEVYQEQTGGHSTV
A number is an active result; 0 = inactive; - = not tested or not shown; + = active, no number; ! = a repeat was not active. An excerpt weighted towards active compounds, which were near 2.3% of everything screened.

SMILES	STEP block	Scp1 inh	DNMT1 block	LMPTP inh	NadD inh	SUMO1 PPI mod
O=C(O)c1cccc2cc(-c3ccccc3)oc(=O)c12	0	0	0	0	0	0
COc1ccc(/C=C2\SC(=S)N(c3cccnc3)C2=O)cc1	0	0	0	0	0	0
Cc1ccc(NC(=O)CN2C(=O)S/C(=C\c3cc(C)n(-c4ccc(C(=O)O)cc4)c3C)C2=O)cc1	0	0	0	0	0	0
Cc1ccc(-c2cc(=O)c3cc(F)ccc3[nH]2)cc1	0	0	0	0	0	0
C#CCOCCOCCOCCNc1nc(N2CCN(C(=O)CCCCCCCCCCNC(=O)[C@@H](CCSC)n3cc(CCO)nn3)CC2)nc(N2CCN(C(=O)CCCCCCCCCCNC(=O)[C@H](CCCN=C(N)N)n3cc(C[C@@H](C)CC)nn3)CC2)n1	0	0	0	0	71	80
Cc1ccsc1C=Nc1ccc(O)cc1	0	0	89	0	0	68
COc1ccc(CN2CCN(Cc3csc(C(C)=O)c3)CC2CCO)c(C)c1C (centres undefined)	0	0	0	0	0	0
Cc1ccc(SCC(=O)NCc2ccccc2)cc1	0	0	0	0	0	0
CCOC(=O)/C(C)=C1\NC(C)(C)Cc2ccccc21	0	101	0	0	0	0
CCCCn1c(N)c(N(CCC(C)C)C(=O)COC(=O)/C=C/c2ccc(F)cc2)c(=O)[nH]c1=O	0	0	0	0	0	0
O=C1c2cccc3cccc(c23)C(=O)N1/N=C/c1ccc(O)cc1O	0	0	0	0	0	0
Nc1nc2c(ncn2[C@@H]2O[C@H](CNS(=O)(=O)c3cccnc3)[C@@H](O)[C@H]2O)c(=O)[nH]1	0	-	0	0	0	0
CCN(CC)C1=CC2=CC(=C(C#N)C#N)CCC2CC1 (centres undefined)	0	0	+	0	0	0
Cc1c2cc[n+](CCN3CCCCC3)cc2c(C)c2c1[nH]c1ccc(O)cc12	0	0	0	0	48	92
CC(C)c1ccc2[nH]c(O)c(N=NC(=O)c3cccc(S(=O)(=O)N4CCCCC4)c3)c2c1	0	0	0	0	31.2	0
CC1(C)OC(=O)C2=C(C[C@@H](CCc3ccccc3)O[C@H]2CCc2cccc(Cl)c2)O1	-	-	-	0	0	0
Cc1ccc(/C=N/N2CCN(c3ccccn3)CC2)cc1	0	0	0	0	0	0
O=C(Nc1ccc(Nc2ccncc2)cc1)c1ccc(Nc2ccnc3ccc([N+](=O)[O-])cc23)cc1[N+](=O)[O-]	0	0	0	89	0	45
O=C1[C@@H](c2ccccc2)CC[C@@H]2C=CC[C@H]3CCN1[C@@H]32	-	-	-	0	0	0
CCOC(=O)C1CCN(C(=O)CCn2c(=O)[nH]c3ccccc3c2=O)CC1	0	0	0	0	0	0
O=C(c1ccc(CSc2nc3ccncc3[nH]2)cc1)N1CCN(c2cccc(Cl)c2)CC1	0	0	0	66	0	0
CC1(NC(=O)CC(c2ccccc2)(c2ccccc2)c2ccccc2)CCN(CCCc2ccccc2)C1=O (centres undefined)	0	0	0	0	0	0
O=C(N/N=C/c1c(O)ccc2ccccc12)c1ccc(Br)o1	77	99	0	64	0	0
CC(C)(C)N1C(=O)c2ccccc2NC(=O)C1C(=O)NCCc1ccccc1F (centres undefined)	-	-	-	0	-	0
COCCN1C(=NCCCOC(C)C)N[C@@H](c2ccccc2)C(C(=O)OC)=C1C	0	55	0	0	0	0
SMILES	STEP block	Scp1 inh	DNMT1 block	LMPTP inh	NadD inh	SUMO1 PPI mod
CC(=O)Nc1cc(-c2ccc(S(C)(=O)=O)cc2)cn2c(-c3ccc(F)c(Cl)c3)cnc12	0	-	0	0	0	0
O=C(Nc1ccc(Nc2ccncc2)cc1)c1ccc([N+](=O)[O-])cc1	0	0	0	0	0	0
CCOc1ccccc1CNc1ccc(O)cc1	0	0	0	0	0	69
CC(=O)N=c1c(C#N)cc2c(=O)n3cccc(C)c3nc2n1CCCOC(C)C	0	0	0	0	0	0
CCOC(=O)NCc1ccc2c(c1)cc(C)n2C	0	0	0	0	0	0
Cc1ccc(S(=O)(=O)/N=C2/NC(=O)/C(=C\c3cc(Br)cc(Br)c3O)S2)cc1	0	0	0	0	40.6	0
Nc1c(C(=O)NCc2ccco2)sc2nc3c(cc12)C(=O)CCC3	0	74	0	0	0	0
O=C(Nc1ccc(F)cc1F)c1noc2c1CCC2	0	79	88	0	0	0
COc1ccc(C(=O)Nc2nc3cc4c(cc3s2)OCCO4)c(OC)c1	0	0	0	0	0	47
O=C(Nc1ccc2oc(=O)ccc2c1)c1ccc(-c2cccc([N+](=O)[O-])c2)o1	0	0	0	54	0	75
COC(=O)C1(C(=O)OC)C[C@H](c2ccc(OC)cc2)N(Cc2ccccc2OC)[C@@H]1c1cccs1	-	-	-	0	-	0
Clc1ccc(C2Nc3cccc4cccc(c34)N2)cc1Cl	0	0	0	0	0	0
CCC(C)[C@H](NC(=O)[C@@H]1Cc2c([nH]c3ccccc23)C2c3ccccc3C(=O)N21)C(=O)NCC1CCCO1 (some centres undefined)	0	0	0	0	0	0
COc1ccc(C=NNc2ccc(S(=O)(=O)Nc3ccccc3C(=O)O)cc2[N+](=O)[O-])c(OC)c1	0	0	0	52	0	56
O=[N+]([O-])c1ccc(O)c(/C=N/n2cnc3ccccc32)c1	0	0	0	0	0	0
CCc1noc(C)c1C(=O)NNC(=O)COc1cc(C)ccc1C	0	0	0	0	0	0
CCOc1ccc(NC(=O)CNC(=O)c2nn(-c3ccc(OC)c(OC)c3)c(=O)c3ccccc23)cc1	0	0	0	0	0	0
Cc1nc(S/C(=C/c2ccc(-c3cc(Cl)ccc3C)o2)C(=O)O)n[nH]1	0	0	0	0	0	69
CN(Cc1ccc(Cl)cc1)C(CCc1ccccc1)C(=O)NC1CCCCC1 (centres undefined)	0	-	0	0	0	0
O=C1NC(Cc2ccccc2)c2nc3cc(Cl)ccc3c(=O)n2-c2ncccc21 (centres undefined)	0	-	0	0	0	0
COc1cc(/C=C2/C(=N)N3C(c4ccccc4)=CSC3=NC2=O)ccc1OCC(=O)O	0	0	0	0	0	0
CCC(=O)C1CCCN(C(=O)c2ccc(OC)c(OC3CCN(C(C)=O)CC3)c2)C1 (centres undefined)	0	0	0	0	0	43
Cc1nc(N)nc(N)c1-c1ccc([N+](=O)[O-])cc1	0	0	0	67	0	0
